First the molecules themselves.
B1: tRNA (parent)
chain: GUUCCGUUGGCGUAAUGGUAACGCGUCUCCCUCCUAAGGAGAAGACUGCGGGUUCGAGUCCCGUACGGAACG

Variants at the floor of the assay were thinned out. Some results are limits rather than exact numbers.

In this data set the parent is B1. The experiment in a line: yeast fitness relative to wild type (ratio to wild type); higher = fitter; tRNA-Arg(CCU), competitive growth, 37 C, YPD. In short, it runs like this: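 Variants of the tRNA-Arg(CCU) gene were chemically synthesised with a 3% per-site mutation rate across 69 sites and placed at the native genomic locus in Saccharomyces cerevisiae. Six parallel replicates of the pooled strains were competed in YPD at 37°C for 24 hours, and gene amplicons from the start and end populations were read by 100-nucleotide paired-end sequencing. Darwinian fitness relative to wild type was derived from changes in genotype frequencies. Genotypes required ≥ 100 starting reads, and estimates < 0.5 were set to 0.5.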
On to U8C G23A, for which the yeast fitness amounted to 0.793. As for U28A G38C, the yeast fitness amounted to 0.541. Then A20C G38C A70C, with at most 0.5. U13A C24A: the yeast fitness was 0.624. Take C4G C30G C33G C66U: the yeast fitness is at most 0.5. Regarding G39A G68U, the yeast fitness is 0.824. On to C5U C11A U26A C29U C30A C31U, for which the yeast fitness was at most 0.5.

As for U19A A45U A69U, the yeast fitness came out at 0.739. Take C24A A37G A57G G63A A65G: the yeast fitness was at most 0.5. Consider C11U A21U A69G, for which the yeast fitness turned out to be 0.712.

For U13G C22U C31A A70U, the yeast fitness was at most 0.5.

Turning to A20C G48C G67A, the yeast fitness turned out to be 0.638.

As for C4G U8C U16A A21C C24G A37U C49U C55U, the yeast fitness is at most 0.5. Regarding C22A C24A U26C C49U U64A, the yeast fitness was at most 0.5. Then A14U A36U G41A C49G, with at most 0.5; and G9C C31G C66A G68C, with 0.553.

With A14G G48C U64G, the yeast fitness was found to be 0.503. In the case of C22A U35G C66G A69U, the yeast fitness is at most 0.5. U7C U26A U54C: the yeast fitness was at most 0.5. G38C A45U C66U: the yeast fitness is at most 0.5.

As to A15U U28A C33G, the yeast fitness stood at 0.561. In the case of A37C G52C C60G C61A C66U, the yeast fitness is at most 0.5. On to C27G A45U A70C, for which the yeast fitness came out at 0.614.

In the case of C5A C11G G17A A37U C49A, the yeast fitness was at most 0.5. U8A C30G C62U G67C: the yeast fitness came out at 0.546. As to C27A U47G A69C, the yeast fitness is at most 0.5. In the case of A20G C29U A57C, the yeast fitness was at most 0.5. C30G A40G A45G G52C A57C C60U A70C: the yeast fitness is at most 0.5. C11U A15G U32A: the yeast fitness was at most 0.5. Next, U28C C62U: 1.02. For the variant C31U A40G, the yeast fitness came out at 0.786. Consider G25A G48A C62G A69U, for which the yeast fitness is 0.749.

As for U16G C46U A69C, the yeast fitness was 1.07.

On to C4U U7C C24G C34A A45C G56A C61A A65C A69C A70G, for which the yeast fitness was at most 0.5.

Turning to U32G G67A, the yeast fitness is 0.643. Regarding G41A G58C, the yeast fitness worked out at 0.929. Next, C29G G51C: 0.55. Take G25C G52A U54G: the yeast fitness was at most 0.5. Next, C11A A43U A45C U53C: at most 0.5; G9A C22G G67A: 0.648.

On to C27U C31G C55G, for which the yeast fitness was at most 0.5.

As to A36U A70C, the yeast fitness is 0.799. Then C27G C33A, with 0.593.

G12A C49G A69C: the yeast fitness stood at 0.551. For G10C A37G G52A C55G G58A, the yeast fitness was at most 0.5. Take C11A A20U C61U: the yeast fitness is 0.558. Then C5G G39C, with 0.675; and C33G A37G A43C U47C G58C, with at most 0.5. Then C5A C22U G39A C61U, with 0.503; and U2C C27A A65G, with 0.632; and C22U U35C A37U G50C C66U, with 0.569.

Turning to C22G C31A A43G A70U, the yeast fitness is at most 0.5. Turning to C5A G9A, the yeast fitness is 0.975.

For the variant C4G A21U C66G, the yeast fitness is at most 0.5. Regarding U7A A15C A57G, the yeast fitness is at most 0.5. As to C4G U32G C62U G67U, the yeast fitness is at most 0.5. As to C11A A20U C29U C33G C62A A70U, the yeast fitness was at most 0.5. Consider G25A A43C C66A, for which the yeast fitness is 0.581. Regarding A43G A45G, the yeast fitness was determined as 0.745. C29G C30G C46G: the yeast fitness amounted to 0.521. As to G6A C34G A37G A57G A70C, the yeast fitness is at most 0.5. G10C A15G U35A G44A A69U: the yeast fitness was at most 0.5. In the case of C4U C46A G50A C61U C62U, the yeast fitness is 1.09.

With U3A G10C A36U A40C A65G, the yeast fitness is at most 0.5. Regarding U3C U54G, the yeast fitness turned out to be 0.536. Then C5U U32C C55U, with 0.564; and G52C G63A A69G, with at most 0.5. Then A40U A43C, with 1; and U16A A20C C24G C33G, with at most 0.5; and U16G G23C G48A C61A C66U, with 0.54. Then C30G C34U C49G C55U, with at most 0.5. As to C22G G58C, the yeast fitness stood at 0.971. As for C11G C27A C66A, the yeast fitness was at most 0.5. Turning to C11U C62U A70C, the yeast fitness amounted to 0.698. As for A14U C30U C46U G52C A69U, the yeast fitness was at most 0.5. Then G9C U35A A45C U47G C62G A65C, with at most 0.5; and G9A A45G, with 1.01; and C5U A20C U26G C30U C49U C66G, with at most 0.5. On to U3G C11U A70G, for which the yeast fitness was found to be 0.576.

For U28C A42C U54G, the yeast fitness is at most 0.5. For the variant C29U C34U G39A G58A C60U, the yeast fitness is at most 0.5.

As for G6A U13C G23A A65C, the yeast fitness is at most 0.5. U8G A20C C49G G50A G56C: the yeast fitness is at most 0.5.

In the case of C22G U28A G44A, the yeast fitness is at most 0.5. For U8C C22G C49U G63A U64C, the yeast fitness is at most 0.5. C5G U7C C24G A43C: the yeast fitness was 0.629. Regarding A43G U64G C66U, the yeast fitness turned out to be 0.544. Take A21C C29U A57C A69U: the yeast fitness was at most 0.5. As to A20U G25A G63A, the yeast fitness was 0.716.

As to C30A A45G, the yeast fitness was 0.896.

In the case of A36U G48C C55G, the yeast fitness was at most 0.5.

U8G U26A: the yeast fitness stood at 0.605. Turning to U13G A69C, the yeast fitness amounted to 0.951.

As for G17A C22U C66U, the yeast fitness was 0.589. As for A20U C29G C49G U54C G63C, the yeast fitness was 0.535. Regarding G41A A43U, the yeast fitness amounted to 0.788. In the case of U8G U13A, the yeast fitness turned out to be 0.56. For the variant A15G G44C U59A, the yeast fitness is at most 0.5. Next, U3A C11G A40G U53G G68C: 0.654; U8A A21G C24A C30A A45U U47C C49A: 0.572.

Take A20G G48A C49G U59A: the yeast fitness was at most 0.5.

Consider C34A G51A G67A, for which the yeast fitness was at most 0.5.

Take C11U G17A C34U C55G: the yeast fitness is at most 0.5. On to C22A G25A G48A C61G, for which the yeast fitness was at most 0.5.

For C5U C30U A40U A70C, the yeast fitness is at most 0.5. C24G C33G U53C C55U A70G: the yeast fitness is 0.57.

Turning to G9A C11A A14C U16A C31A C61U, the yeast fitness is at most 0.5. Then C11U C31G C46G C66U, with 0.564; and G18C U35A A65C, with at most 0.5.

G9A A69C: the yeast fitness was 1.05. C27U G51A: the yeast fitness is 0.836. Consider U13C A15G A65C, for which the yeast fitness stood at 0.583. Turning to C30G G50A, the yeast fitness stood at 0.72. In the case of C4A G9A C24U C30U A36G A57G G58A G63A, the yeast fitness is at most 0.5.

Turning to A37G G51C C62G, the yeast fitness came to 0.55. C5G U19A A20U G51C: the yeast fitness was at most 0.5.

On to G44A G52A, for which the yeast fitness was found to be 0.827. As to A15U C31U U35A A36C U53A G68C, the yeast fitness was at most 0.5. For the variant C5U A14G A43G, the yeast fitness was found to be 0.553. G44C G50A G67C: the yeast fitness is 0.604.

As for C27U C29G A57C C61A, the yeast fitness was at most 0.5. Regarding G6C G48C A65U A70U, the yeast fitness is at most 0.5. For A40U U54C A70U, the yeast fitness worked out at 0.695. As to U8A G9A U19G C24G, the yeast fitness was found to be 0.551.

As to A21C C49U A69U, the yeast fitness amounted to 0.61. Next, U3C U19C C24A G58A: at most 0.5; C4U A45U C66U: 0.656; G10C C24G C27U C33U G50C G68A: at most 0.5. Take C5U U13G A15U: the yeast fitness was at most 0.5. As to U16A C55A G68A, the yeast fitness is at most 0.5.

With G39C A57C C61A U64C, the yeast fitness was at most 0.5. As to C22A C33A C60A, the yeast fitness was 0.642. For C5G C11G U35G A42G G56C, the yeast fitness is at most 0.5. G6A U26A A57C G67A A69U: the yeast fitness is at most 0.5. On to A15C U35C, for which the yeast fitness came out at 0.578. Turning to C5G A14U C29U C33G A43U U54C, the yeast fitness is at most 0.5. In the case of C22G G51A, the yeast fitness amounted to 0.749. As to A43G G50C U59C, the yeast fitness was at most 0.5.

A15G G38A A40G A69U: the yeast fitness was at most 0.5. As to G6A A42U G58A, the yeast fitness turned out to be 0.634. Turning to C27A C33A C46A G63C, the yeast fitness is at most 0.5. On to G17C C55U A69U, for which the yeast fitness is at most 0.5. On to C4U A57C C62U, for which the yeast fitness worked out at 0.601. Then U3A C29U U59G C66U, with at most 0.5; and U8A C24A C30U G48C, with at most 0.5; and G9A G10A C31G G44A, with at most 0.5. On to U16C A45U C49U G51A A57C C60G, for which the yeast fitness was at most 0.5. Next, U28A G52A U54A: at most 0.5. As to C27G A57U U59C, the yeast fitness came out at 0.508. Next, G6C U53C C62U: 0.589. Turning to C31U C49G G52A C62U, the yeast fitness was at most 0.5. Regarding U26A C55G, the yeast fitness worked out at 0.571. Next, C34U G67A G68C: 0.653; U2A G39U C49A G58C: 0.939.

C22A A45U: the yeast fitness came out at 0.837. As for G6A C34A, the yeast fitness was found to be 0.739. Regarding C33G G52C C61U U64C, the yeast fitness is at most 0.5. With U7G A40U G63A, the yeast fitness worked out at 0.66. As for U2A C4G G9A G44A U54C, the yeast fitness was at most 0.5. Consider C5A G9C A21U, for which the yeast fitness was at most 0.5. Next, A20C G23C C27A U64A: at most 0.5.

For U3C C4A A15C C27G C33U C61G, the yeast fitness is at most 0.5.

On to C4G A21C C30A G51A, for which the yeast fitness turned out to be 0.747. Regarding A21G U26C C27G G48C, the yeast fitness was at most 0.5. Then C11U G44C G58A, with 0.712; and A14G G17A, with 0.735; and C24G A36G A40C, with at most 0.5.

The values above are taken from the RNAGym collection of RNA variant scans (doi:10.1126/science.aae0568).
